Assay results from paper PMC10194330 (Virus Research, 2022).

What was measured:
HCV = details: ref Bost et al., 2003; cited from earlier work
ZIKV = details: ref Sultana et al., 2018; cited from earlier work
ER = details: treatment during 2 h; ref Terasaki et al., 1986; cited from earlier work
BHK-21 cells [1] = assay: Fluorescence imaging of microtubules, MTOC and endoplasmic reticulum; assay type: cell-based; details: for MTOC localization/detection: BHK-21 cells, 24 h treatment
Procedure, shortened: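 BHK-21 cells on coverslips infected (MOI=1, 2 h) or mock, then treated 24 h with test compound from 6 or 12 hpi. Fixed in 3.8% paraformaldehyde. Microtubules stained with anti-α/β-tubulin and MTOC with anti-γ-tubulin; […] used as comparator. For ER imaging, cells were transfected with pmKate2-ER plasmid and infected 24 h later. Imaged with a 60x objective.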

DENV-2 [2] = assay: Time-of-addition; assay type: cell-based, Dengue virus; details: S.71 72.4 μM, POD 0.1 μM added at 6 and 12 hpi, 24 h exposure, MOI=1
Procedure, shortened: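 BHK-21 cells infected (MOI=1, 2 h, 37 °C, 5% CO2) and washed with PBS. DMEM with 2% FBS containing test compound (72.4 µM; positive control 0.1 µM) added at 6, 12, 24 or 36 hpi, then incubated a further 24 h. Supernatant titrated by plaque assay. DMSO <0.05%. Three independent experiments, mean ± s.e.m., one-way ANOVA.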

BHK-21 cells [3] = assay: Cytotoxicity assay; assay type: cell-based
DENV-2 [4] = assay: Fluorescence imaging of dsRNA and ENV protein; assay type: cell-based, Dengue virus; details: treatment at 6 and 12 hpi; S.71 72.4 µM, POD 0.1 µM
Procedure, shortened: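 BHK-21 cells on coverslips infected with DENV-2 (MOI=1, 2 h). Test compound (72.4 µM; positive control 0.1 µM) added at 6 or 12 hpi and left 24 h. Cells washed with cytoskeleton buffer, fixed in 3.8% paraformaldehyde and immunostained for ENV (4G2) and dsRNA (J2), with tubulin and Hoechst nuclei. Imaged with a 60x objective; mean fluorescence intensity quantified. Three independent triplicate experiments; unpaired t-test.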

BHK-21 cells [5] = assay: Annexin V staining, size and granularity; assay type: cell-based; details: infected or uninfected BHK-21 cells, 24 h
Procedure, shortened: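 Infected and/or treated BHK-21 cells resuspended in binding buffer with annexin V, incubated 15 min at 4 °C, then diluted with binding buffer and centrifuged 5 min. Analysed by flow cytometry for annexin V, with cell size from forward scatter (FSC) and granularity from side scatter (SSC).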

DENV-2 [6] = assay: Negative-strand RNA production; assay type: cell-based, Dengue virus; details: S.71 72.4 μM, POD 0.1 μM; 6 and 12 hpi
BHK-21 cells [7] = assay: Cell recovery assay; assay type: cell-based
Procedure, shortened: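 BHK-21 cells on coverslips exposed 24 h to test compound. Compound then removed, monolayers washed and cultured 3 days in DMEM with 2% FBS. Cells fixed with 3.8% paraformaldehyde and nuclei stained with Hoechst 33342. Morphology imaged by differential interference contrast with a 60x objective.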

DENV-2 [8] = assay: Post-infection plaque reduction assay; assay type: cell-based, Dengue virus; details: S.71 at 50 and 100 μM, POD at 0.1 μM; six days
Procedure, shortened: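 BHK-21 cells infected with DENV-2 (MOI=1) for 2 h at 37 °C, 5% CO2, then washed with PBS. Test compound (12.5–100 µM) added in 1.5% carboxymethylcellulose medium; positive control as log dilutions 0.1–100 µM. Incubated 6 days, then plaques counted in 3 independent assays. EC50 defined as the concentration reducing viral plaques by 50%.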

## COC(=O)Nc1nc2ccc(C(=O)c3cccs3)cc2[nH]1 [nocodazole]
HCV
  HCV viral infection: reduced
ZIKV
  ZIKV viral infection: reduced
ER
  effect on ER: ER retraction
BHK-21 cells [1]
  MTOC localization/detection: not detected

## COc1cc2c(c(OC)c1OC)-c1ccc(OC)c(=O)cc1[C@@H](NC(C)=O)CC2 [colchicine]
HCV
  HCV viral infection: reduced
ZIKV
  ZIKV viral infection: reduced

## COc1cc([C@@H]2c3cc4c(cc3[C@H](O)[C@H]3COC(=O)[C@H]23)OCO4)cc(OC)c1OC [POD, Podophyllotoxin]
DENV-2 [2]
  viral yield of DENV-2: effective
BHK-21 cells [3]; CC50 could not be determined
  concentrations at which very toxic: > 1 µM
BHK-21 cells [3]; below 1 µM
  effect on cells below 1 µM: cytostatic
DENV-2 [4]
  ENV protein signal (MFI): significant decreases
  dsRNA signal (MFI): significant decreases
BHK-21 cells [1]; 6 hpi or 12 hpi, infected and mock cells
  effect on rough endoplasmic reticulum: ER retraction
BHK-21 cells [1]
  MTOC localization/detection: not detected
BHK-21 cells [1]; infected and uninfected cells treated at 6 or 12 hpi, 24 h, S.71 72.4 µM, POD 0.1 µM
  cell morphology and microtubule distribution: round morphology and fragmented microtubules
BHK-21 cells [5]
  cell granularity (SSC): increase in cell granularity
  cell size (FSC): changes in cell size were not observed
  phosphatidylserine exposure (annexin V): nor changes in phosphatidylserine exposure
DENV-2 [6]
  negative-strand RNA copies: low numbers of copies
BHK-21 cells [7]; 24 h treatment, then nutrient-supplemented medium
  recovery of cell morphology after treatment removal: recovered their normal morphology after three days
BHK-21 cells [7]; BHK-21 cells, 24 h
  nuclei after 24 h treatment: pyknotic and fragmented nuclei
DENV-2 [8]
  viral titer in post-infection treatment: effective

## CC(=O)O[C@H]1C(=O)[C@@]2(C)[C@H]([C@H](OC(=O)c3ccccc3)[C@]3(O)C[C@H](OC(=O)[C@H](O)[C@@H](NC(=O)c4ccccc4)c4ccccc4)C(C)=C1C3(C)C)[C@]1(OC(C)=O)CO[C@@H]1C[C@@H]2O [paclitaxel]
HCV
  HCV viral infection: reduced
ZIKV
  ZIKV viral infection: reduced
